According to ChEMBL document CHEMBL1122750, “8-Hydroxy-2-(alkylamino)tetralins and related compounds as central 5-hydroxytryptamine receptor agonists” (1984):
The source made the active and inactive calls. No cut-off for these calls is given here.

Experiments:
[1] = target: T1, Dopamine receptor (Rattus norvegicus) (UniProt P25115+P19020+P30729+P18901+P61169); experiment: Subcutaneous dose giving half-maximal decrease of Dopa formation in the rat brain (limbic); type: functional, tissue-based
[2] = target: T2, Serotonin (5-HT) receptor (Rattus norvegicus) (UniProt P35563+P35365+P32305+P31388+Q9JJ16+P28564+P30994+Q62758+P08909+P14842+P30940+P35364+P19327+P28565); experiment: Subcutaneous dose giving half-maximal decrease of 5-HTP formation in the rat brain (striatum); type: functional, tissue-based
Procedure, shortened: (§1)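 Male Sprague-Dawley rats (200–350 g) were reserpinized. Reserpine was dissolved in glacial acetic acid and made up with 5.5% glucose. Test drug was given sc in saline, at neutral pH, 5 or 10 mL/kg. Brain-part 5-HTP formation was measured spectrofluorometrically. ED50 (half-maximal decrease) came from 4–6 dose levels, n = 3-5.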

[3] = target: T1, Dopamine receptor (Rattus norvegicus); experiment: Subcutaneous dose giving half-maximal decrease of Dopa formation in the rat brain (striatum); type: functional, tissue-based
[4] = target: T2, Serotonin (5-HT) receptor (Rattus norvegicus); experiment: Subcutaneous dose giving half-maximal decrease of 5-HTP formation in the rat brain (limbic); type: functional, tissue-based; procedure, shortened: as §1
[5] = target: T2, Serotonin (5-HT) receptor (Rattus norvegicus); experiment: Subcutaneous dose giving half-maximal decrease of 5-HTP formation in the rat brain hemispheres (cortex); type: functional, tissue-based; procedure, shortened: as §1
Rattus norvegicus [6] = experiment: Compound was tested for subcutaneous dose giving half-maximal decrease of Dopa formation in the rat brain (limbic); type: functional; details: sc
Rattus norvegicus [7] = experiment: Compound was tested for subcutaneous dose giving half-maximal decrease of 5-HTP formation in the rat brain (striatum); Inactive; type: functional, organism-based; procedure, shortened: as §1
Rattus norvegicus [8] = experiment: Compound was tested for subcutaneous dose giving half-maximal decrease of 5-HTP formation in the rat brain hemispheres (cortex); Inactive; type: functional, organism-based; procedure, shortened: as §1
Rattus norvegicus [9] = experiment: Compound was tested for subcutaneous dose giving half-maximal decrease of 5-HTP formation in the rat brain (limbic); Inactive; type: functional, organism-based; procedure, shortened: as §1
Rattus norvegicus [10] = experiment: Compound was tested for subcutaneous dose giving half-maximal decrease of Dopa formation in the rat brain (striatum); type: functional; details: sc

SMILES	ED50 [1]	ED50 [2] [µmol/kg]	ED50 [3]	ED50 [4] [µmol/kg]	ED50 [5] [µmol/kg]	ED50 (Rattus norvegicus [6]) [µmol/kg]	ED50 (Rattus norvegicus [7])	ED50 (Rattus norvegicus [8])	ED50 (Rattus norvegicus [9])	ED50 (Rattus norvegicus [10]) [µmol/kg]
CCNC1CCc2cccc(O)c2C1 (stereo not given)	inactive	0.2	inactive	0.27	0.22	–	–	–	–	–
CCCN(CCC)[C@@H]1CCc2cccc(O)c2C1	inactive	0.047	inactive	0.036	0.05	–	–	–	–	–
CCCN(CCC)C1CCc2cccc(O)c2C1 (racemic)	inactive	0.052	inactive	0.052	0.063	–	–	–	–	–
CCCNC1CCc2cccc(O)c2C1 (stereo not given)	inactive	0.15	inactive	0.14	0.18	–	–	–	–	–
CCCN(Cc1ccccc1)C1CCc2cccc(O)c2C1 (stereo not given)	inactive	2.9	inactive	2.7	2.3	–	–	–	–	–
CC(C)NC1CCc2cccc(O)c2C1 (stereo not given)	inactive	2.9	inactive	2.6	4.1	–	–	–	–	–
Oc1cccc2c1CC(N1CCCCC1)CC2 (stereo not given)	inactive	1.1	inactive	1.6	1.4	–	–	–	–	–
CNC1CCc2cccc(O)c2C1 (stereo not given)	inactive	1.6	inactive	1.5	1.8	–	–	–	–	–
CCCN(CCC)C1CCc2c(O)ccc(O)c2C1 (stereo not given)	–	–	–	–	–	5.2	inactive	inactive	inactive	5.4
CCCCNC1CCc2cccc(O)c2C1 (stereo not given)	inactive	4.5	inactive	4.3	6.3	–	–	–	–	–
CCCCN(CCCC)C1CCc2cccc(O)c2C1 (stereo not given)	inactive	6.6	inactive	5	5.7	–	–	–	–	–
CCCN(CCC)C1CCc2c(OC)ccc(OC)c2C1 (stereo not given)	–	–	–	–	–	0.905	inactive	inactive	inactive	1.24
CCCCCCCCNC1CCc2cccc(O)c2C1 (stereo not given)	inactive	–	inactive	–	–	–	inactive	inactive	inactive	–
CCCCN(CCC)C1CCc2cccc(O)c2C1 (stereo not given)	inactive	0.26	inactive	0.27	0.34	–	–	–	–	–
CCN(CC)C1CCc2cccc(O)c2C1 (stereo not given)	inactive	0.068	inactive	0.054	0.07	–	–	–	–	–
CCN(CC)C(=O)[C@@H]1C=C2c3cccc4[nH]cc(c34)C[C@H]2N(C)C1 [LYSERGIDE]	–	0.035	–	0.036	0.036	0.39	–	–	–	0.395
CCCN(CCC)C1CCc2cccc(OC)c2C1 (stereo not given)	inactive	0.29	inactive	0.34	0.23	–	–	–	–	–
CN(C)C1CCc2cccc(O)c2C1 (stereo not given)	inactive	0.43	inactive	0.38	0.36	–	–	–	–	–
CCCN(CC)C1CCc2cccc(O)c2C1 (stereo not given)	inactive	0.059	inactive	0.057	0.066	–	–	–	–	–
CCCN(CCC)[C@H]1CCc2cccc(O)c2C1	inactive	0.065	inactive	0.061	0.077	–	–	–	–	–
